Experimental data reported in ChEMBL document CHEMBL4813921, “Optimization of WZ4003 as NUAK inhibitors against human colorectal cancer” (Eur J Med Chem, 2021).
Active and inactive are the calls of the source. The rule behind the calls is not given here.

Tests used:
[1] = molecular target: T1, NUAK family SNF1-like kinase 2 (Homo sapiens) (UniProt Q9H093); experiment: Inhibition of NUAK2 (unknown origin) at 10 uM using CHKtide as substrate in presence of ATP measured after 60 mins by ADP-Glo assay
T1 sequence (whole entry): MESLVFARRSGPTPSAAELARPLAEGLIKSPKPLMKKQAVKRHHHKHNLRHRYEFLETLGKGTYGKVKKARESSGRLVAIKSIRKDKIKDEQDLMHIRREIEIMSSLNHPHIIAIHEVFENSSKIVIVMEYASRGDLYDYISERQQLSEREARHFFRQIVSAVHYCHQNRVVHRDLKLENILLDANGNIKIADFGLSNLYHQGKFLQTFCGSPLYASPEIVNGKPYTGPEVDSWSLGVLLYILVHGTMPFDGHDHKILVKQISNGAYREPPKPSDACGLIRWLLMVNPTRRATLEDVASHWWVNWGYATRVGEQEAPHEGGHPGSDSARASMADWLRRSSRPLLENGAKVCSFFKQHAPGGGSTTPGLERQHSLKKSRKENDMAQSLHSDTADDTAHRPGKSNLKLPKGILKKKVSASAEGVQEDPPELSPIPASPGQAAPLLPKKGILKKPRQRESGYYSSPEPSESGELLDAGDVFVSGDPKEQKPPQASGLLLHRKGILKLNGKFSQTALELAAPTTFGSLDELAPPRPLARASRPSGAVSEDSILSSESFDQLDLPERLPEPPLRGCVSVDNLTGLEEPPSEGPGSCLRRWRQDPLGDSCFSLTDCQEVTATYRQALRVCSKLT

U2OS [2] = experiment: Antiproliferative activity against human U2OS cells assessed as reduction in cell viability at 10 uM measured after 1 to 5 days by MTT assay; assay type: functional; conditions: time 1-5 day
In short: (§1)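 MTT viability read daily over 1–5 days of exposure to 10 μM compound; mean ± SD, n = 3.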

HCT-116 [3] = experiment: Antiproliferative activity against human HCT-116 cells assessed as reduction in cell viability at 10 uM measured after 1 to 5 days by MTT assay relative to control; assay type: functional, cell-based; conditions: time 1-5 day; in short: as §1
U2OS [4] = experiment: Inhibition of colony formation in human U2OS cells measured after 14 days by crystal violet staining based microcopic analysis; assay type: functional, cell-based; conditions: dose 0.5-2 µM, time 14.0 day
In short: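 Clonogenic assay with 14-day exposure to a range of compound concentrations; colonies stained with crystal violet and imaged by microscopy; compared with untreated cells.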

U2OS [5] = experiment: Antiproliferative activity against human U2OS cells at 2.5 to 10 uM measured after 48 hrs by EdU staining based assay; assay type: functional, cell-based; conditions: dose 2.5-10 µM
In short: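 Cells exposed to a range of compound concentrations for 48 h, then EdU click-chemistry staining with DAPI counterstain. Confocal high-content imaging; DAPI-positive nuclei counted as total and EdU-positive as proliferating.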

U2OS [6] = experiment: Induction of cell cycle arrest in human U2OS cells assessed as increase in accumulation at G2/M phase at 10 uM measured after 48 hrs by PI/RNaseA staining based flow cytometry assay; assay type: functional
HCT-116 [7] = experiment: Induction of cell cycle arrest in human HCT-116 cells assessed as increase in accumulation at G2/M phase at 10 uM measured after 48 hrs by PI/RNaseA staining based flow cytometry assay; assay type: functional
HCT-116 [8] = experiment: Induction of cell cycle arrest in human HCT-116 cells assessed as reduction in accumulation at G1 phase at 10 uM measured after 48 hrs by PI/RNaseA staining based flow cytometry assay; assay type: functional
HCT-116 [9] = experiment: Induction of ROS generation in human HCT-116 cells at 10 uM measured after 48 hrs by DCFH-DA staining based flow cytometry method; assay type: functional, cell-based
In short: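 Cells treated at 10 μM for 48 h, ROS measured by flow cytometry. Fluorescence intensity expressed relative to vehicle-treated controls; mean ± SEM from 3 independent experiments.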

U2OS [10] = experiment: Induction of apoptosis in human U2OS cells assessed as viable cells at 10 uM measured after 48 hrs by Annexin V-FITC/PI staining based flow cytometry method (reference value: 95.5%); assay type: functional; conditions: read-out: Activity
U2OS [11] = experiment: Induction of apoptosis in human U2OS cells assessed as late apoptotic cells at 10 uM measured after 48 hrs by Annexin V-FITC/PI staining based flow cytometry method (reference value: 1.3%); assay type: functional
HCT-116 [12] = experiment: Induction of apoptosis in human HCT-116 cells assessed as early apoptotic cells at 10 uM measured after 48 hrs by Annexin V-FITC/PI staining based flow cytometry method (reference value: 0.8%); assay type: functional
HCT-116 [13] = experiment: Induction of apoptosis in human HCT-116 cells assessed as late apoptotic cells at 10 uM measured after 48 hrs by Annexin V-FITC/PI staining based flow cytometry method (reference value: 1.6%); assay type: functional
HCT-116 [14] = experiment: Induction of apoptosis in human HCT-116 cells assessed as necrotic cells at 10 uM measured after 48 hrs by Annexin V-FITC/PI staining based flow cytometry method (reference value: 2.2%); assay type: functional
SW480 [15] = experiment: Induction of apoptosis in human SW480 cells assessed as necrotic cells at 10 uM measured after 48 hrs by Annexin V-FITC/PI staining based flow cytometry method (reference value: 1.4%); assay type: functional
SW480 [16] = experiment: Antitumour activity against human SW480 cells xenografted in Balb/c-nu/nu mouse assessed as inhibition of tumour volume at 10 to 20 mg/kg, ip administered every 2 days for 18 days; assay type: functional, organism-based; conditions: dose 10-20 mg/kg, time 18.0 day
In short: (§2)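 SW480 xenografts in nude mice, randomized at 100 mm3 tumour volume into four groups of six. Dosed ip at 10 or 20 mg/kg every two days for 18 days, with vehicle group. Tumour volume and body weight recorded every two days; tumours weighed at end; means ± SD (n = 6).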

SW480 [17] = experiment: Antitumour activity against human SW480 cells xenografted in Balb/c-nu/nu mouse assessed as reduction in Ki67 expression in tumor at 10 mg/kg, ip administered every 2 days for 18 days by immunohistochemical assay; assay type: functional, organism-based; conditions: time 18.0 day
In short: (§3)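 SW480 xenografts in nude mice (n = 6 per group) treated ip every two days for 18 days. Excised tumours sectioned for HE and Ki67 staining, examined at ×400.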

SW480 [18] = experiment: Antitumour activity against human SW480 cells xenografted in Balb/c-nu/nu mouse assessed as reduction in Ki67 expression in tumor at 20 mg/kg, ip administered every 2 days for 18 days by immunohistochemical assay; assay type: functional, organism-based; conditions: time 18.0 day; in short: as §3
SW480 [19] = experiment: Antitumour activity against human SW480 cells xenografted in Balb/c-nu/nu mouse assessed as reduction in tumor weight at 10 to 20 mg/kg, ip administered every 2 days for 18 days; assay type: functional, organism-based; conditions: dose 10-20 mg/kg, time 18.0 day; in short: as §2
[20] = Toxicity against BALB/c-nu/nu mouse xenografted with human SW480 cells assessed as morphological changes in lung at 10 to 20 mg/kg, ip administered every 2 days for 18 days by H and E staining based analysis; assay type: organism-based; conditions: in vivo, 432 h, dose 10-20 mg/kg, time 18 day
In short: (§4)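 After 18 days of ip dosing every two days in SW480-xenografted nude mice, heart, liver, spleen, lung and kidney harvested, sectioned, HE-stained, examined at ×400.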

[21] = Toxicity against BALB/c-nu/nu mouse xenografted with human SW480 cells assessed as morphological changes in kidney at 10 to 20 mg/kg, ip administered every 2 days for 18 days by H and E staining based analysis; assay type: organism-based; conditions: in vivo, 432 h, dose 10-20 mg/kg, time 18 day; in short: as §4

CCC(=O)Nc1cccc(Oc2nc(Nc3ccc(N4CCN(C)CC4)cc3)ncc2Cl)c1
inhibition [1]: 82.5% | inhibition at 10 µM (U2OS [2]): 67.2% | Activity (HCT-116 [3]): Active | inhibition (U2OS [4]): Dose-Dependent Effect | Activity (U2OS [5]): Active | Activity (U2OS [6]): Active | Activity (HCT-116 [7]): Active | Activity (HCT-116 [8]): Active | Activity (HCT-116 [9]): Active | viability at 10 µM (U2OS [10]): 81.6% | Activity (U2OS [11]): 4.8% | Activity (HCT-116 [12]): 3.9% | Activity (HCT-116 [13]): 10% | Activity (HCT-116 [14]): 4.1% | Activity (SW480 [15]): 3.3% | Activity (SW480 [16]): Active | Activity (SW480 [17]): Active | Activity (SW480 [18]): Active | Activity (SW480 [19]): Active | Activity [20]: Non-Toxic | Activity [21]: Non-Toxic
